BindingDB's records for doi:10.1021/jm2005767 (Virginia Commonwealth University, 2011)

Target: Prothrombin (Homo sapiens, UniProt P00734)
Test: Inhibition of human alpha-thrombin assessed as spectrozyme TH hydrolysis after 10 mins by spectrophotometric analysis
Summary of the method: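 Human α-thrombin (~5 nM initial) preincubated 10 min with inhibitor (4 μg/ml to 5 mg/ml stocks) at 25 °C. Buffer: 20 mM Tris-HCl pH 7.4, 100 mM NaCl, 2.5 mM CaCl2, 0.1% PEG 8000. Fractional residual activity fitted to logistic equation (Hill slope fixed at 1) for IC50 and efficacy ΔY.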

IC50: > 2500 µM
Structure (SMILES): CCOC(=O)c1c(C)oc2cc(OC(=O)N3CCOCC3)c(OS(=O)(=O)O)cc12
